Measurements from ChEMBL document CHEMBL1955816, “Nitric oxide release is not required to decrease the ulcerogenic profile of nonsteroidal anti-inflammatory drugs” (J Med Chem, 2012).
pIC50: −log10 of the molar value.

Assays:
[1] = test system: Rattus norvegicus; assay: Ulcerogenic effect in rat assessed as gastric ulcer overall length at 0.08 mmol/kg, po administered for 6 hrs; assay type: toxicity, organism-based, Stomach; conditions: in vivo
Summary of the method: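 Rats were fasted 24 h with water allowed, then dosed orally at 0.08 mmol/kg as a suspension in 1% methylcellulose. Controls received vehicle. After 6 h, animals were killed by CO2 and stomachs opened along the greater curvature, rinsed and kept on ice. Each ulcer was measured along its greatest length under a magnifier. Ulcer index is the total ulcer length per stomach averaged over n = 4, ±SEM.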

[2] = molecular target: T1, Prostaglandin G/H synthase 1 (Ovis aries, UniProt P05979); assay: Inhibition of ovine COX1
T1 sequence (P05979 whole entry): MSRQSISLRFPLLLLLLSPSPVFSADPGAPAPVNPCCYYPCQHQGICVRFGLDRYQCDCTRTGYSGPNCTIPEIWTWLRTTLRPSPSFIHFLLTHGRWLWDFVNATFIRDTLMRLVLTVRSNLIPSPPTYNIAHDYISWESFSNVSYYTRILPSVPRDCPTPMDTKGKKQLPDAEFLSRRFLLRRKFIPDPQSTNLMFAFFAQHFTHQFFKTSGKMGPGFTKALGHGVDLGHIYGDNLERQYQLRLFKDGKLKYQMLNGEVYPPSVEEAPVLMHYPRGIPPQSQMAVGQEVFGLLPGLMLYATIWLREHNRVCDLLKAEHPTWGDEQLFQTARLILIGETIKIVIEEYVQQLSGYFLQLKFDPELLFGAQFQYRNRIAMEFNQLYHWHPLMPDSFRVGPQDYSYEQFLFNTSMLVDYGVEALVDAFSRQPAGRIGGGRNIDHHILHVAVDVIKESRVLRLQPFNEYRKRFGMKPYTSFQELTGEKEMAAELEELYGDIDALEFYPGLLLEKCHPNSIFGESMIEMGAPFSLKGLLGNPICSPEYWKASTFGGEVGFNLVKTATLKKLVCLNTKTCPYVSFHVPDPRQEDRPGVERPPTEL
Summary of the method: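 Ovine COX-1 was tested in a cyclooxygenase inhibitor screening kit, following the manufacturer's procedure. Deviation from the mean was <10%.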

[3] = test system: Rattus norvegicus; assay: Antiinflammatory activity in rat assessed as inhibition of carrageenan-induced paw edema at 0.01 mmol/kg, po after 3 hrs relative to control; assay type: functional; parameters: scale not given: the % may be the effect or the level left
Summary of the method: (§1)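 Rats were given an oral gavage suspension in 1% methylcellulose, at doses equimolar to the parent NSAID: 0.71, 0.32 or 0.01 mmol/kg. Controls received an equal volume of vehicle. Carrageenan-induced paw edema was read 3 h after dosing. Activity is the % decrease in the inflammatory response versus the vehicle group.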

[4] = Lipophilicity, log P of the compound; assay type: physicochemical; conditions: octanol/water
Summary of the method: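 Log P is a theoretical n-octanol/water distribution coefficient, calculated rather than measured.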

[5] = test system: Rattus norvegicus; assay: Antiinflammatory activity in rat assessed as inhibition of carrageenan-induced paw edema at 0.32 mmol/kg, po after 3 hrs relative to control; assay type: functional; parameters: scale not given: the % may be the effect or the level left; summary of the method: as §1
[6] = test system: Rattus norvegicus; assay: Antiinflammatory activity in po dosed rat assessed as inhibition of carrageenan-induced paw edema after 3 hrs; assay type: functional; conditions: read-out: ID50 (the source's name); summary of the method: as §1
[7] = test system: Rattus norvegicus; assay: Ulcerogenic effect in rat assessed as gastric ulcer overall length at 1.4 mmol/kg, po administered for 6 hrs; assay type: toxicity, organism-based, Stomach; conditions: in vivo
Summary of the method: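 Rats fasted 24 h with water allowed, then given a suspension in 1.2 mL 1% methylcellulose by gavage. Controls received vehicle. At 6 h, CO2 euthanasia. Stomachs were opened along the greater curvature, rinsed and put on ice. Ulcers were counted and measured under a magnifier (≤1 mm = 1, 1–2 mm = 2, >2 mm = length). Ulcer index = summed length per stomach averaged over n = 4, ±SEM.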

[8] = test system: Rattus norvegicus; assay: Antiinflammatory activity in rat assessed as inhibition of carrageenan-induced paw edema at 0.71 mmol/kg, po after 3 hrs relative to control; assay type: functional; parameters: scale not given: the % may be the effect or the level left; summary of the method: as §1

Structure (SMILES) | UI [1] [mm] | pIC50 [2] | Activity [3] [%] | logP [4] | Activity [5] [%] | ED50 [6] [µmol/kg] | UI [7] [mm] | Activity [8] [%]
COc1ccc2c(c1)c(CC(=O)Oc1ccc(CCO)cc1)c(C)n2C(=O)c1ccc(Cl)cc1 | 9.6 | < 4.00 | 61.3 |  |  |  |  | 
CC(C)Cc1ccc(C(C)C(=O)O)cc1 (stereo not given) [IBUPROFEN] |  |  |  | 3.7 | 50 | 300 |  | 
CC(=O)Oc1ccccc1C(=O)Oc1ccc(CCO)cc1 |  | 7.52 |  | 2 |  |  | 2.6 | 58
CC(C)Cc1ccc(C(C)C(=O)Oc2ccc(CCO)cc2)cc1 (stereo not given) |  | 5.19 |  | 4.6 | 63 |  | 3.5 | 
COc1ccc2c(c1)c(CC(=O)O)c(C)n2C(=O)c1ccc(Cl)cc1 [INDOMETHACIN] | 34.4 |  | 38.3 |  |  |  |  | 
CC(=O)Oc1ccccc1C(=O)O [ASPIRIN] |  |  |  | 1.2 |  | 700 | 57.4 | 50
